# Assay results published in PMC4259821 (European journal of pharmacology, 2014).
# Where a name gives a salt, the structure may show the parent alone.
# Legend:
# CB2 = CB2 (Homo sapiens, UniProt P34972); test: Calcium mobilization assay, CB2; format: cell-based
# APJ (Apelin) = molecular target: T1, APJ (Apelin) (Homo sapiens, UniProt P35414); test: Calcium mobilization assay, APJ; format: cell-based
# T1 sequence (P35414 1-380): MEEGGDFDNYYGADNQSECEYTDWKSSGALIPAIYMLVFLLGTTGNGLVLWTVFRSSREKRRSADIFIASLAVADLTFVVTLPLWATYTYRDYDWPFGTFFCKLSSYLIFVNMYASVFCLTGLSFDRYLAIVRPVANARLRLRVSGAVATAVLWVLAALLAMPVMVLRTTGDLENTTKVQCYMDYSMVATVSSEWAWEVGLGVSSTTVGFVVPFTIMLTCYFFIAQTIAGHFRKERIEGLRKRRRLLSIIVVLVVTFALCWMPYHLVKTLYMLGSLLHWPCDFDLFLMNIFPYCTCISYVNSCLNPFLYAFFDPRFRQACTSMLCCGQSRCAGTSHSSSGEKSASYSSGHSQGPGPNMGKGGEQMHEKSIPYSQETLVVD
# Procedure, shortened: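 CHO-Gα16-APJ cells were plated overnight at 30,000 cells/well in DMEM/F12 with 10% FBS and loaded with Calcium 5 dye for 45 min at 37°C. Compound dilutions contained BSA/DMSO: 2.25% BSA/9% DMSO for pretreatment, 0.25% BSA/1% DMSO for treatment. Antagonist mode: 15 min pretreatment, then EC50–EC80 apelin. Fluorescence was read on FLIPR or FlexStation. EC50/IC50 came from a three-parameter logistic fit.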
# CaV 3.1 = CaV 3.1 (Homo sapiens, UniProt O43497); test: Calcium voltage channel 3.1 calcium mobilization assay; format: cell-based
# CaV 3.2 = CaV 3.2 (Homo sapiens, UniProt O95180); test: Calcium voltage channel 3.2 calcium mobilization assay; format: cell-based
# delta opioid receptor = delta opioid receptor (Homo sapiens, UniProt P41143); test: Calcium mobilization assay, delta opioid receptor; format: cell-based
# [1] = system: cocaine self-administration; details: rats; 5–30 mg/kg i.p.; ref Schmoutz et al., 2012; cited from earlier work
# [2] = system: food-maintained responding; details: rats, ref Schmoutz et al., 2012, cited from earlier work
# NPS receptors [3] = test: In vitro calcium mobilization assay, NPS receptor antagonism; format: cell-based; details: vs 13 receptors and ion channels of Table 1
# 5HT2A = 5HT2A (Homo sapiens, UniProt P28223); test: Calcium mobilization assay, 5-HT2A; format: cell-based
# Procedure, shortened: (§1)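 Stable human 5-HT2A or 5-HT2B HEK293 cells were plated overnight on PEI-coated plates at 40,000 or 35,000 cells/well in DMEM-HG, 10% FBS, 15 mM HEPES. Calcium 5 dye was loaded for 45 min at 37°C in HBSS/HEPES/probenecid, pH 7.4. Antagonist mode used 15 min compound pretreatment, then EC50–EC80 5-HT. Peak fluorescence change was fit to a three-parameter logistic.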
# hTAAR1 = molecular target: T2, hTAAR1 (Homo sapiens, UniProt Q96RJ0); test: hTAAR1 cAMP assay; format: cell-based
# T2 sequence (Q96RJ0 1-339): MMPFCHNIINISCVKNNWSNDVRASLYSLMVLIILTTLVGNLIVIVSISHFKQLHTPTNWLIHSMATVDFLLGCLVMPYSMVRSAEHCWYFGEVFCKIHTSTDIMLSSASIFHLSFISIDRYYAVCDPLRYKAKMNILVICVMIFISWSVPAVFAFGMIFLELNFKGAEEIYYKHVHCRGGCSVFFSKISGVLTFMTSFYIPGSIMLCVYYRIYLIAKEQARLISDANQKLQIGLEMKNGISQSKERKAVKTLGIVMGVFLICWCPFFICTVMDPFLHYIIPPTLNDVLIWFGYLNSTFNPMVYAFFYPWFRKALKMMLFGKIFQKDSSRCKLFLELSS
# TRPV1 = TRPV1 (Homo sapiens, UniProt Q8NER1); test: Calcium mobilization assay, TRPV1; format: cell-based
# Procedure, shortened: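 HEK293 cells stably expressing human TRPV1, plated overnight at 30,000 cells/well on PEI-coated plates in DMEM-HG with 10% FBS. Calcium 5 dye in HBSS, 20 mM HEPES, 2.5 mM probenecid, pH 7.4, for 45 min at 37°C. Antagonist mode: 15 min compound pretreatment, then EC50–EC80 capsaicin. Agonist mode: compound added directly. Three-parameter logistic fit.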
# 5HT1A = molecular target: T3, 5HT1A (Homo sapiens, UniProt P08908); test: Calcium mobilization assay, 5-HT1A; format: cell-based
# T3 sequence (P08908 1-422): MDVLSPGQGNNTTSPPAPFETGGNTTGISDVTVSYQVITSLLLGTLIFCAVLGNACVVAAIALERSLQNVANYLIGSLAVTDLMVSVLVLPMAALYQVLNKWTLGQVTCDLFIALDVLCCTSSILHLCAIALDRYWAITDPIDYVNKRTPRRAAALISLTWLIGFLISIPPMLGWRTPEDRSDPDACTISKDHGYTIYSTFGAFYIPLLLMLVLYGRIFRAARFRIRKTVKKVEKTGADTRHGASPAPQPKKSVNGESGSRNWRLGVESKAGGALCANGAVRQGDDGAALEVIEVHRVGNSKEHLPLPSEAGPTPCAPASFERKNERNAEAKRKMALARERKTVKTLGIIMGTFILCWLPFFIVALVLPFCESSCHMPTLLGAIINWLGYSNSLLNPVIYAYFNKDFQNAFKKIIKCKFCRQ
# Procedure, shortened: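 CHO-Gα16 cells stably expressing human 5-HT1A, plated overnight at 25,000 cells/well in Ham's F12 with 10% FBS. Calcium 5 dye (1:40) in HBSS, 20 mM HEPES, 2.5 mM probenecid, pH 7.4, for 45 min at 37°C. Agonist mode: compound added at 10 s, fluorescence read 90 s. Antagonist mode: 15 min compound pretreatment, then EC50–EC80 5-HT. Three-parameter logistic fit.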
# ICSS in rats = test: Intracranial self-stimulation; format: in vivo, rat; details: i.p.
# mu opioid receptor = mu opioid receptor (Homo sapiens, UniProt P35372); test: Calcium mobilization assay, mu opioid receptor; format: cell-based
# NPS receptors [4] = details: calcium mobilization; ref Zhang et al., 2008; cited from earlier work
# CB1 = CB1 (Homo sapiens, UniProt P21554); test: Calcium mobilization assay, CB1; format: cell-based
# 5HT2B = 5HT2B (Homo sapiens, UniProt P41595); test: Calcium mobilization assay, 5-HT2B; format: cell-based
# Procedure, shortened: as §1
# kappa opioid receptor = kappa opioid receptor (Homo sapiens, UniProt P41145); test: Calcium mobilization assay, kappa opioid receptor; format: cell-based
# Sequence of kappa opioid receptor (P41145 whole entry): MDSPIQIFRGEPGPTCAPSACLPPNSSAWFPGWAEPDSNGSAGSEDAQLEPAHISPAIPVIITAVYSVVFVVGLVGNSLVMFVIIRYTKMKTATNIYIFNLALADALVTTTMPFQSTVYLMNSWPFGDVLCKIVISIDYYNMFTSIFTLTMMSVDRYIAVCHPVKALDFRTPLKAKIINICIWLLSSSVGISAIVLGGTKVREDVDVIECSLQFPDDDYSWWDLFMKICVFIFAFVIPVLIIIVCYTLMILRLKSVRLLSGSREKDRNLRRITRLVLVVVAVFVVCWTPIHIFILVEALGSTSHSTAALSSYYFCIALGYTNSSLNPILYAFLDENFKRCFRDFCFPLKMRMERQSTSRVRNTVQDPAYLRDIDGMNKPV
# Sequence of TRPV1 (Q8NER1 whole entry): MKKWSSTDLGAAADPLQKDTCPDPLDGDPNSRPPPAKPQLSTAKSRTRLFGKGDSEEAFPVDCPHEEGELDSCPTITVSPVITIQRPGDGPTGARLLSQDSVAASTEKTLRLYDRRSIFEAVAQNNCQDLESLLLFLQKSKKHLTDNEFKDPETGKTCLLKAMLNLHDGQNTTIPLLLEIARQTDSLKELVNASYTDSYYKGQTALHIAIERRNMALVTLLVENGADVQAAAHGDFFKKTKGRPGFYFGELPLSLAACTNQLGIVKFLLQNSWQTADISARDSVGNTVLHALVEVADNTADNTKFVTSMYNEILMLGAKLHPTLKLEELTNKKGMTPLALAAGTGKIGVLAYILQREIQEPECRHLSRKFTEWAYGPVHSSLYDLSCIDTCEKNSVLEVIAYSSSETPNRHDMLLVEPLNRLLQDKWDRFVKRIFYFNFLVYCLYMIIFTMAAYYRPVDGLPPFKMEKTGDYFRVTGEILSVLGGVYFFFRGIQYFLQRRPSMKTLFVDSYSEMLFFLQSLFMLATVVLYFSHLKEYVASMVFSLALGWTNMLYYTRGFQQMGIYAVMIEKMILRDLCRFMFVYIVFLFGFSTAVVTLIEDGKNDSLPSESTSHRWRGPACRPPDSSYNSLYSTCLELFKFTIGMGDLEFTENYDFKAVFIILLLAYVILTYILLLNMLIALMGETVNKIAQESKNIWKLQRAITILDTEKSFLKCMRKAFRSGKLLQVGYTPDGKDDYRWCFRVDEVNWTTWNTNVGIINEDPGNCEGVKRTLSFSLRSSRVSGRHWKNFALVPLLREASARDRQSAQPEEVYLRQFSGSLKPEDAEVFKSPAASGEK
# Sequence of 5HT2A (P28223 whole entry): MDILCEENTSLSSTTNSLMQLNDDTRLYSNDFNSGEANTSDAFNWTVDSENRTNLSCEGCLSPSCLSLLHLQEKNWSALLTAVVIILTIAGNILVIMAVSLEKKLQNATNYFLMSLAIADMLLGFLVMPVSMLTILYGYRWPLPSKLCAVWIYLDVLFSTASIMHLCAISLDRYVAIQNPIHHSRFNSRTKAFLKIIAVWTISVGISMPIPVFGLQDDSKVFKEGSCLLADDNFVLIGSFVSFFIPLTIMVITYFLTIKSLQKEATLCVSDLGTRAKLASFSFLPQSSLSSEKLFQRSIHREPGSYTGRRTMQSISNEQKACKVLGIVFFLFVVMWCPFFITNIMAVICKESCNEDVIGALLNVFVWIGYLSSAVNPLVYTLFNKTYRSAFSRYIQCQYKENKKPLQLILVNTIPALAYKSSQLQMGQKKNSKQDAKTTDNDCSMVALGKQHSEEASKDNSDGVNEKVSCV
# Sequence of mu opioid receptor (P35372 whole entry): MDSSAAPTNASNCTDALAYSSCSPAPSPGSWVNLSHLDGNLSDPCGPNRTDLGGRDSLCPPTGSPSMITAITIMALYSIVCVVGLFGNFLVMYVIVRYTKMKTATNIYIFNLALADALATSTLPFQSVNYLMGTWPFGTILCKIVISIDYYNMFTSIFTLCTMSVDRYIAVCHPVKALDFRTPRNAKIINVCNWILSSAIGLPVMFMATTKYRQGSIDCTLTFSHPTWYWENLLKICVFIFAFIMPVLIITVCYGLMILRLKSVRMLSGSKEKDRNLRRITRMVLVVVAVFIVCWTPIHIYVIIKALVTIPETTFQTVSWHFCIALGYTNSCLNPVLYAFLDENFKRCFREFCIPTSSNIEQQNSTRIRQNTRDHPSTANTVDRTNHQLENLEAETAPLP
# Sequence of CB1 (P21554 whole entry): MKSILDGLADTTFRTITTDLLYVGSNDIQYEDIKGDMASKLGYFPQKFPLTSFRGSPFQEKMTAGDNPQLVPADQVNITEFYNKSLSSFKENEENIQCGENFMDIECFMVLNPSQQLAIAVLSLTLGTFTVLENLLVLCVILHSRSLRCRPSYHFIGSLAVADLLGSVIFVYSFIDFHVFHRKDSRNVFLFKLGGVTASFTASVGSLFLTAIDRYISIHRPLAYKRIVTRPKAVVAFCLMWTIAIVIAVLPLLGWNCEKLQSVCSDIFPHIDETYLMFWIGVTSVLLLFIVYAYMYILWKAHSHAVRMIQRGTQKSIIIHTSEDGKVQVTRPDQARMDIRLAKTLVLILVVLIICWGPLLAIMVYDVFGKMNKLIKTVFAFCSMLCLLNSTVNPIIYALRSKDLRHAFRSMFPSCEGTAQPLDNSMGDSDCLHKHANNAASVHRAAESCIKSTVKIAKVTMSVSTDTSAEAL
# Sequence of CB2 (P34972 whole entry): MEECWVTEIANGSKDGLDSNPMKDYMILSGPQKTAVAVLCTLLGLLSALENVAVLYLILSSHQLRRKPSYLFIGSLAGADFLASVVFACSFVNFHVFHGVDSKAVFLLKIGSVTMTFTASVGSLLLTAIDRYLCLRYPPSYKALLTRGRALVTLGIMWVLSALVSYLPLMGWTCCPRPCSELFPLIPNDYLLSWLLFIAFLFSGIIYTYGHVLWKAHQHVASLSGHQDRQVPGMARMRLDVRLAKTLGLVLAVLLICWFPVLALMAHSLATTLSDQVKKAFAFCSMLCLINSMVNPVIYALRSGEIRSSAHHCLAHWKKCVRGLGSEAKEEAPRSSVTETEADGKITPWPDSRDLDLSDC
# Sequence of delta opioid receptor (P41143 whole entry): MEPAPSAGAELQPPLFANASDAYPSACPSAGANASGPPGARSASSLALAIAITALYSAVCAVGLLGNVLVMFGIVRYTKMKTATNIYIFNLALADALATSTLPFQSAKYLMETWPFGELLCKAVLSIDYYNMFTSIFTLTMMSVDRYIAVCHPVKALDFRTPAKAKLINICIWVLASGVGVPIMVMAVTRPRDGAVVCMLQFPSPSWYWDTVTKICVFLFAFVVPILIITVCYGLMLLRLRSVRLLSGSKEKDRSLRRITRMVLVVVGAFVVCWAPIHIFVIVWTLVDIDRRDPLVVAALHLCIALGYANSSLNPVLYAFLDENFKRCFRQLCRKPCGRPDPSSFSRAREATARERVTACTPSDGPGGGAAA
# Sequence of 5HT2B (P41595 whole entry): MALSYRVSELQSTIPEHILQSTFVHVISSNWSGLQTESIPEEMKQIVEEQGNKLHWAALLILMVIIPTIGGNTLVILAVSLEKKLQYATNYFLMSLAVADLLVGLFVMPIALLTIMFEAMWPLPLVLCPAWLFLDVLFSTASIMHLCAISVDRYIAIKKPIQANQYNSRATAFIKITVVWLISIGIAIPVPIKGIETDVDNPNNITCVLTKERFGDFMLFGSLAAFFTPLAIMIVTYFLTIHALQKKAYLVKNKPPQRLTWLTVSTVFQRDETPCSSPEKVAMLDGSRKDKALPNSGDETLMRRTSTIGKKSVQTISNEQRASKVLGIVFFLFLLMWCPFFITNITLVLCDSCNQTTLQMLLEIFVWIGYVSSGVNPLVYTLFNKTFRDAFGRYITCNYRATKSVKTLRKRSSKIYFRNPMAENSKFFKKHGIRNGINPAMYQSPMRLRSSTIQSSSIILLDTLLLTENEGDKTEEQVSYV
compound,measurement,setting,value
"O=C(NCCN1CCCCC1)N1CCN2C(=O)OC(c3ccccc3)(c3ccccc3)C2C1 (stereo not shown) [RTI-118, 3-oxo-1,1-diphenyl-N-(2-(piperidin-1-yl)ethyl)tetrahydro-1H-oxazolo[3,4-a]pyrazine-7(3H)-carboxamide]",EC50,CB2,> 10 µM
same,IC50,CB2,> 10 µM
same,EC50,APJ (Apelin),> 10 µM
same,IC50,APJ (Apelin),> 10 µM
same,IC50,CaV 3.1,> 10 µM
same,IC50,CaV 3.2,> 10 µM
same,EC50,delta opioid receptor,> 10 µM
same,IC50,delta opioid receptor,> 10 µM
same,Effect on cocaine self-administration,[1],dose-dependent and nearly complete elimination of cocaine self-administration
same,Reduction in rates of food-maintained responding,[2]; 30 mg/kg,up to 20%
same,Effect on rates of food-maintained responding,[2]; doses up to 20 mg/kg IP,had no effect on rates of food-maintained responding
same,Selectivity for NPS receptors relative to the other targets,NPS receptors [3],at least 100 fold
same,EC50,5HT2A,> 10 µM
same,IC50,5HT2A,> 10 µM
same,EC50,hTAAR1,> 10 µM
same,IC50,hTAAR1,> 10 µM
same,EC50,TRPV1,> 10 µM
same,IC50,TRPV1,> 10 µM
same,EC50,5HT1A,> 10 µM
same,IC50,5HT1A,> 10 µM
same,"Effect on ICSS, drug alone",ICSS in rats; 10 mg/kg RTI-118,significantly increased ICSS at one frequency (1.9 log Hz)
same,Effect of pretreatment on MDPV-induced facilitation of ICSS,ICSS in rats; 32 mg/kg RTI-118 + 3.2 mg/kg MDPV,did not alter MDPV-induced facilitation of ICSS
same,"Effect on ICSS, drug alone","ICSS in rats; 32 mg/kg RTI-118, first group of rats",significantly decreased ICSS at only one frequency (2.05 log Hz)
same,"Effect on ICSS, drug alone","ICSS in rats; 32 mg/kg RTI-118, second group of rats (MDPV study)",did not significantly alter ICSS at any frequency
same,"Effect on ICSS, drug alone",ICSS in rats; low doses of 3.2–10 mg/kg RTI-118,had little effect on ICSS
same,Effect of pretreatment on cocaine-induced facilitation of ICSS,ICSS in rats; pretreatment + 10 mg/kg cocaine vs vehicle + 10 mg/kg cocaine,attenuation of cocaine effects was statistically significant only at the highest RTI-118 dose (32 mg/kg)
same,EC50,mu opioid receptor,> 10 µM
same,IC50,mu opioid receptor,> 10 µM
same,Ke value as an antagonist at NPS receptors,NPS receptors [4],109 ± 23 nM
same,EC50,CB1,> 10 µM
same,IC50,CB1,> 10 µM
same,EC50,5HT2B,> 10 µM
same,IC50,5HT2B,> 10 µM
same,EC50,kappa opioid receptor,> 10 µM
same,IC50,kappa opioid receptor,> 10 µM
"CCCC(C(=O)c1ccc2c(c1)OCO2)N1CCCC1.Cl (racemic) [MDPV, (±)-3,4-methylenedioxypyrovalerone HCl, reference compound]","Effect on ICSS, drug alone",ICSS in rats; 3.2 mg/kg MDPV vs vehicle + vehicle,facilitated ICSS across a broad range of frequencies (1.75–2.05 log Hz)
"COC(=O)[C@H]1[C@@H](OC(=O)c2ccccc2)C[C@@H]2CC[C@H]1N2C [Cocaine, (−)-Cocaine HCl, reference compound]","Effect on ICSS, drug alone",ICSS in rats; 10 mg/kg cocaine,facilitated ICSS across a broad range of six frequencies (1.75–2.0 log Hz)
